Assay outcomes: PubChem BioAssay, several laboratories
Rtt109 HAT inh – blocks Candida albicans Rtt109/Vps75 acetyltransferase activity | Q5AAJ8 | purified Rtt109/Vps75, ThioGlo CoA-SH fluorescence, 4 h | inhibition, % at 34.9 µM | 330,000 compounds, 0.16% hits;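 active means inhibition of at least 50% in every replicate; inconclusive means best replicate reaches 50% inhibition but some replicates fall short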
HNF4A DNA FP – change in binding of human HNF4 alpha to DNA. P41235. HNF4a-FITC DNA binding, fluorescence polarization, 1 h. activity change, % at 10 µM. 360,000 compounds, 0.3% hits; in the data active means activity change above about 30%, passing the limit was not always enough
Target sequence (P41235 whole entry, looked up): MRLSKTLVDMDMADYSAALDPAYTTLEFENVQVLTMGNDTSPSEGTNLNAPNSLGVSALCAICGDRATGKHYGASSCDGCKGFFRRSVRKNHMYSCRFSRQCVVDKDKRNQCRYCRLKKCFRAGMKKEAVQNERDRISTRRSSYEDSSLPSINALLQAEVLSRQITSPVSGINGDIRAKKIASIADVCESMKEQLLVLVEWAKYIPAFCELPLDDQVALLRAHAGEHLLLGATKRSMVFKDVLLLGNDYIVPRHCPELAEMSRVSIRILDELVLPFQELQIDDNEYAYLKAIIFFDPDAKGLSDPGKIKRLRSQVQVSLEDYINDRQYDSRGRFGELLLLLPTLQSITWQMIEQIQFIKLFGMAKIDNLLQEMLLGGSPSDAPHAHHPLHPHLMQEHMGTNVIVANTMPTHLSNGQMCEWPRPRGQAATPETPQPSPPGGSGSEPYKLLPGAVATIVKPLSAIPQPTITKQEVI
TPT1 inhibitor – C. albicans TPT1 enzyme inhibition; recombinant caTPT1, FP RNA substrate dephosphorylation; inhibition, % at 5 µM; 300,000 compounds, 0.81% hits; AID 1962;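 active means inhibition above the mean of all tested compounds plus 3 SD, set per screening campaign, cut at about 24% in these data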
CSN deneddyl inh – CSN deneddylation inhibition; Purified CSN, SCF-Nedd8-OG deneddylation, fluorescence polarization; inhibition, % at 12.5 µM; 360,000 compounds, 0.38% hits; AID 651999;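 active means pattern-corrected inhibition above about 35%, with an unprinted fluorescence ratio check between 0.5 and 1.5, limit read from the data, passing the limit was not always enough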
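assay system = purified human Csn5 enzyme expressed in HEK293T cells | amount = 0.24 nM enzyme | buffer or medium = Tris/NaCl/DTT buffer, pH 7.5 | reagent = 10 nM SCFSkp2-Nedd8OG | compound = one concentration, 12.5 µM, 0.25% DMSO | times = 90 min reaction at room temperature | signal = FP | read-out basis = % inhibition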
Of the large screens only hits and unclear results are named; the others gave an inactive call; ! = a repeat was not active. An excerpt weighted towards active compounds, which were near 1.2% of everything screened.

CCSc1ccc2c(c1)N(CCCN1CCN(C)CC1)c1ccccc1S2	none
CC(C)C(NS(=O)(=O)c1cccc2nsnc12)C(=O)NC1CCCCC1C (centres undefined)	none
C=CCN1C(=O)/C(=C2/Sc3ccc(OC)cc3N2C)SC1=Nc1ccccc1	none
COC(=O)C1Sc2[nH]c(=O)sc2C2c3ccccc3OC(=O)C12 (centres undefined)	none
Cc1cccc(N2CCN(C(=O)[C@H](C)N3C(=O)C4CC=CCC4C3=O)CC2)c1C (some centres undefined)	none (no result: TPT1 inhibitor)
Cc1nc2ccccc2c(=O)n1/N=C/c1cc(Br)ccc1O	none
O=S(=O)(Nc1ccon1)c1ccc(Br)s1	HNF4A DNA FP 39
O=C(c1[nH]c(C(F)(F)F)nc1-c1ccccc1)N1CCN(CCN2CCOCC2)CC1	none (no result: Rtt109 HAT inh, TPT1 inhibitor)
COc1ccc(C(=O)Nc2ccc(-c3nnn(CC(=O)N4CCN(C(=O)c5ccco5)CC4)n3)cc2)cc1	CSN deneddyl inh 80
C#CCOCCOCCOCCNc1nc(N2CCN(C(=O)[C@H](CCCN=C(N)N)n3cc(C(N)[C@@H](C)CC)nn3)CC2)nc(N2CCN(C(=O)[C@H](CCCCN)n3cc([C@@H](N)[C@H](C)CC)nn3)CC2)n1 (some centres undefined)	Rtt109 HAT inh 53.8 (no result: TPT1 inhibitor)
COc1ccc(OCC(=O)Nc2ccc3oc(-c4ccncc4)nc3c2)cc1	none
COc1cccc(CN2CCC2(C)C(=O)NCc2cccc(C(F)(F)F)c2)c1OC (centres undefined)	none (no result: Rtt109 HAT inh, TPT1 inhibitor)
CC(C)c1nnc(NC(=O)Cc2cccs2)s1	none
CN(C)c1ccc(N=Cc2nc(-c3ccccc3)oc2OC(=O)c2cccc(Cl)c2)cc1	none
CCOC(=O)[C@]12CCCC=C1N(CCC1=CCCCC1)C(=O)[C@H](CC(=O)NCc1cccs1)C2	none (no result: Rtt109 HAT inh, TPT1 inhibitor)
Cc1c(OC(C)C(=O)NCCN2CCOCC2)ccc2c3c(c(=O)oc12)CCCC3 (centres undefined)	CSN deneddyl inh 41.3
CN(C)c1ccc(/C=C(\C#N)C(=O)NCc2ccco2)cc1	TPT1 inhibitor 43 (no result: Rtt109 HAT inh, HNF4A DNA FP, CSN deneddyl inh)
COCC(C)n1c(C)cc(C(=O)COC(=O)c2c(C)nn(-c3ccccc3)c2C)c1C (centres undefined)	none
CN1CCN(CCCN2c3ccccc3Sc3ccc(Cl)cc32)CC1	Rtt109 HAT inh 53!
CSc1nc2ccc(NS(=O)(=O)c3ccc(Br)s3)cc2s1	none
O=[N+]([O-])c1cc(C(F)(F)F)cc([N+](=O)[O-])c1NCCCN1CCOCC1	HNF4A DNA FP 62
CC1CCC2(CC1)NC(=S)N(c1ccccc1)N2 (centres undefined)	Rtt109 HAT inh 95.1
Cc1ccc(C(=O)Oc2oc(-c3ccccc3)nc2C=Nc2ccc(N(C)C)cc2)cc1	CSN deneddyl inh 46.6
CC(=O)Nc1ccc(N=Cc2c(O)c3ccccc3oc2=O)cc1	none (no result: TPT1 inhibitor)
O=[N+]([O-])c1ccc(/C=N/n2c(CO)nc3ccccc32)s1	none
O=C1COc2ccc(C(=O)c3ccccc3C(=O)NCc3ccco3)cc2N1	Rtt109 HAT inh 72
COC(=O)Cc1c(O)ccn(CCc2c[nH]c3ccccc23)c1=O	CSN deneddyl inh 73.5
O=C1NC[C@@H](Cc2ccc(O)cc2)N(CCc2cc(C(F)(F)F)cc(C(F)(F)F)c2)C1=O	CSN deneddyl inh 98 (no result: Rtt109 HAT inh, TPT1 inhibitor)
COc1cccc(C2C(C#N)=C(N)OC(C(C)(C)C)=C2C#N)c1 (centres undefined)	none
C#CCOCCOCCOCCNc1nc(N2CCN(C(=O)[C@H](CCCCN)n3cc([C@@H](N)C(C)CC)nn3)CC2)nc(N2CCN(C(=O)[C@H](Cc3cc4ccccc4[nH]3)n3cc([C@@H](N)CC(C)C)nn3)CC2)n1 (some centres undefined)	HNF4A DNA FP 49.5, CSN deneddyl inh 45.0
C#CCOCCOCCOCCNc1nc(N2CCN(C(=O)CCCCCCCCCCNC(=O)[C@H]([C@@H](C)CC)n3cc(CCCCCN)nn3)CC2)nc(N2CCN(C(=O)CCCCCCCCCCNC(=O)[C@H]([C@@H](C)CC)n3cc(CCCCN=C(N)N)nn3)CC2)n1	CSN deneddyl inh 116.4
O=C(O)C1=CC(=C(c2ccc(O)c(C(=O)O)c2)c2ccc(O)c(C(=O)O)c2)C=CC1=O	TPT1 inhibitor 101.3 (no result: Rtt109 HAT inh, HNF4A DNA FP, CSN deneddyl inh)
CCCCCCCCCCCCCCCC[N+](C)(C)CC	Rtt109 HAT inh 74
Nc1nc(SCC(=O)c2cccs2)n[nH]1	HNF4A DNA FP 38.7
O=C(O)c1cc(N/N=C/c2cccc3ccccc23)ccc1Cl	none
COC(=O)c1cc(O)cc(OC)c1Oc1cc(C)cc(O)c1C(=O)O	CSN deneddyl inh 40.6
COc1ccc(-c2ccc(-c3noc(-c4ccccc4OC)n3)c(OC)n2)cc1	HNF4A DNA FP 44
O=[N+]([O-])c1ccc(NN=Cc2cccc3ccccc23)nc1	HNF4A DNA FP 35.4 (no result: TPT1 inhibitor)
Cc1cc(C(=O)N2CCCC(C)(C(=O)NS(=O)(=O)C3CC3)C2)nn1C(C)(C)C (centres undefined)	none (no result: Rtt109 HAT inh, TPT1 inhibitor)
CCC(C)N1C(=O)S/C(=C/c2ccc3c(c2)n(C)c(=O)n3C)C1=O (centres undefined)	none
N#CC1=C(S)N(c2ccccc2)C(c2ccc(-c3cccc(Cl)c3)o2)NC1=O (centres undefined)	Rtt109 HAT inh 99
Cc1ccc(-c2[nH]ncc2CN2CCN(C(=O)c3cccs3)CC2)cc1C	none
CCO/C(C)=N/Oc1cnc2ccccc2c1	none (no result: Rtt109 HAT inh, TPT1 inhibitor)
Cn1c(=O)c2c(nc(CN3CCN(c4ccc(F)cc4)CC3)n2CCN2CCOCC2)n(C)c1=O	HNF4A DNA FP 75
COc1ccc(O)c(/C=N/NC(=O)c2ccc(OCc3cccc(Br)c3)cc2)c1	HNF4A DNA FP 43.8
Cc1cc(-n2cnnn2)cc(C)c1S(=O)(=O)N(C)c1ccccc1	none
COc1ccc(C2CC(c3cccc([N+](=O)[O-])c3)=NN2/C(C)=C/C(C)=O)cc1 (centres undefined)	HNF4A DNA FP 87.1, CSN deneddyl inh 57.0 (no result: Rtt109 HAT inh, TPT1 inhibitor)
COc1cc(C(=O)N/N=C/c2sc(=O)n(-c3ccccc3)c2Cl)cc(OC)c1OC	none
O=C(Cn1nnc(-c2ccc(Cl)cc2)n1)N1CCN(C(=O)c2ccco2)CC1	none (no result: TPT1 inhibitor)
O=C1COc2ccc(C(=O)NCc3ccco3)cc2N1	Rtt109 HAT inh 67
CC(C1SC(=S)NC1=O)C1SC(=S)NC1=O (centres undefined)	CSN deneddyl inh 38 (no result: Rtt109 HAT inh, TPT1 inhibitor)
COC(=O)C1=NN(c2ccc(C)cc2)C2C(=O)N(c3ccccc3OC)C(=O)C12 (centres undefined)	none
COc1ccccc1CNC(=O)[C@H](C)NC(=O)C1CCN(C(=O)[C@@H](N)C(C)C)CC1	none
COc1cc(-c2cc(O)c(-c3ccc4ccccc4n3)c(=O)[nH]2)cc(OC)c1OC	CSN deneddyl inh 57.7 (no result: TPT1 inhibitor)
CC(Sc1ccccc1)C(=O)NCCc1ccccc1 (centres undefined)	CSN deneddyl inh 50.5
Nc1nc2ccc(S(=O)(=O)N3CCCCC3)cc2s1	Rtt109 HAT inh 151.9
Cc1ccc(-n2nc(-c3ccco3)cc2C(=O)O)cc1	CSN deneddyl inh 37.7
